ChEMBL document CHEMBL1687766, “In vitro activity of the new multivalent glycopeptide-cephalosporin antibiotic TD-1792 against vancomycin-nonsusceptible Staphylococcus isolates” (Antimicrob Agents Chemother, 2010)
Values after ≈ are worked out from the molar mass of the structure shown.

Assays:
Assay type in all cases: functional
[1] = system: Staphylococcus aureus; test: Antimicrobial activity against vancomycin-intermediate Staphylococcus aureus isolate MU50 assessed as bacterial count at 8 times MIC after 24 hrs by colony counting method
Outline: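 24-h time-kill run in triplicate in supplemented Mueller-Hinton broth (12.5 μg/ml Mg, 25 μg/ml Ca), adjusted to 1.1–1.3 mM Ca for daptomycin. […] Samples were taken at 0, 1, 4, 8 and 24 h and counted on BHI agar after 24 h at 35°C. Value is log10 CFU/ml change from baseline at 24 h.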

[2] = system: Staphylococcus aureus; test: Antimicrobial activity against vancomycin-intermediate Staphylococcus aureus isolate MU50 assessed as bacterial count at 4 times MIC after 24 hrs by colony counting method in presence of 50% human serum
Outline: (§1)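 Triplicate 24-h time-kill in 50% human serum (heated 56°C 1 h, filtered) mixed with supplemented Mueller-Hinton broth, giving final 25 μg/ml Ca broth strength for TD-1792 and 50 for daptomycin. […] Samples from 0 to 24 h were counted on BHI agar (35°C, 24 h). Value is log10 CFU/ml change from baseline.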

[3] = system: Staphylococcus aureus; test: Antimicrobial activity against vancomycin-resistant Staphylococcus aureus isolate PA after 24 hrs by microdilution method in presence of 50% human serum
Outline: (§2)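 Broth microdilution per CLSI, inoculum 5 × 10^5 CFU/ml, 24 h at 35°C, in duplicate. Medium was 50% (vol/vol) human serum plus 50% broth, final 25 SMHB for TD-1792 and 50 SMHB for daptomycin. Serum was heated 56°C for 1 h and filtered through 0.8, 0.5 and 0.22 μm. MBC by plating clear wells on BHI agar.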

[4] = system: Staphylococcus aureus; test: Antimicrobial activity against vancomycin-resistant Staphylococcus aureus isolate PA assessed as bacterial count at 32 times MIC after 24 hrs by colony counting method
Outline: (§3)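 Time-kill in triplicate. Mid-exponential culture (OD600 ~0.3) diluted in supplemented Mueller-Hinton broth to 5 × 10^6 CFU/ml. Daptomycin was run at physiologic calcium, 1.1 to 1.3 mM. […] Samples at 0, 1, 4, 8 and 24 h were diluted in cold saline or vacuum filtered, then spiral-plated on BHI agar for 24 h at 35°C. Value is the log10 CFU/ml change from baseline at 24 h.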

[5] = system: Staphylococcus aureus; test: Antimicrobial activity against vancomycin-resistant Staphylococcus aureus isolate PA assessed as bacterial count at 4 times MIC after 24 hrs by colony counting method; outline: as §3
[6] = system: Staphylococcus aureus; test: Antimicrobial activity against vancomycin-resistant Staphylococcus aureus isolate NY after 24 hrs by microdilution method
Outline: (§4)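 Broth microdilution per CLSI, inoculum 5 × 10^5 CFU/ml, Mueller-Hinton broth with 12.5 μg/ml magnesium and 25 μg/ml calcium (SMHB). Daptomycin was instead tested in SMHB at physiologic calcium (final 1.1 to 1.3 mM). Incubation 24 h at 35°C; MIC read; run in duplicate. MBC from 5-μl samples of clear wells plated on BHI agar, 24 h at 35°C.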

[7] = system: Staphylococcus aureus; test: Antimicrobial activity against vancomycin-resistant Staphylococcus aureus isolate PA assessed as bacterial count at 8 times MIC after 24 hrs by colony counting method in presence of 50% human serum
Outline: (§5)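 Time-kill in triplicate, starting inoculum 5 × 10^6 CFU/ml from a mid-exponential culture. Medium was 50% heat-treated, filtered human serum plus 50% broth, final 25 SMHB for TD-1792 and 50 SMHB for daptomycin. Drug at multiples of MIC. Samples to 24 h were plated on BHI agar for 24 h at 35°C. Value is the log10 CFU/ml change from baseline at 24 h.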

[8] = system: Staphylococcus aureus; test: Antimicrobial activity against vancomycin-intermediate Staphylococcus aureus isolate NJ992 after 24 hrs by microdilution method; settings: isolate NJ992, 24 h; outline: as §4
[9] = system: Staphylococcus aureus; test: Antimicrobial activity against vancomycin-resistant Staphylococcus aureus isolate MI assessed as bacterial count at 4 times MIC after 24 hrs by colony counting method; outline: as §3
[10] = system: Staphylococcus aureus; test: Antimicrobial activity against vancomycin-intermediate Staphylococcus aureus isolate MU50 assessed as bacterial count at 16 times MIC after 24 hrs by colony counting method; outline: as §3
[11] = system: Staphylococcus haemolyticus; test: Antimicrobial activity against vancomycin-intermediate Staphylococcus haemolyticus after 24 hrs by microdilution method in presence of 50% human serum; settings: for MBC / MIC50 / MIC90: Staphylococcus haemolyticus, 24 h
Outline: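 Broth microdilution MIC/MBC (5 × 10^5 CFU/ml, 24 h, 35°C, duplicate) in 50% heat-treated (56°C, 1 h), filtered human serum plus supplemented Mueller-Hinton broth, with final broth strength 25 for TD-1792 and 50 for daptomycin. MBC was taken by plating clear wells on BHI agar.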

[12] = system: Staphylococcus aureus; test: Antimicrobial activity against vancomycin-intermediate Staphylococcus aureus isolate NJ992 after 24 hrs by microdilution method in presence of 50% human serum; settings: isolate NJ992, 24 h; outline: as §2
[13] = system: Staphylococcus aureus; test: Ratio of MIC for vancomycin-intermediate Staphylococcus aureus isolate NJ992 in presence of 50% human serum to MIC for vancomycin-intermediate Staphylococcus aureus isolate NJ992
Outline: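 Ratio of the broth microdilution MIC (5 × 10^5 CFU/ml, 24 h, 35°C, duplicate) measured in 50% heat-treated human serum/supplemented Mueller-Hinton broth to the MIC measured in supplemented broth alone.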

[14] = system: Staphylococcus aureus; test: Antimicrobial activity against vancomycin-resistant Staphylococcus aureus isolate MI after 24 hrs by microdilution method in presence of 50% human serum; outline: as §2
[15] = system: Staphylococcus aureus; test: Antimicrobial activity against vancomycin-heteroresistant Staphylococcus aureus after 24 hrs by microdilution method in presence of 50% human serum; outline: as §2
[16] = system: Staphylococcus aureus; test: Antimicrobial activity against vancomycin-intermediate Staphylococcus aureus isolate MU50 assessed as bacterial count at 8 times MIC after 24 hrs by colony counting method in presence of 50% human serum; outline: as §1
[17] = system: Staphylococcus aureus; test: Antimicrobial activity against vancomycin-intermediate Staphylococcus aureus isolate MU50 after 24 hrs by microdilution method in presence of 50% human serum; settings: isolate MU50, 24 h; outline: as §2
[18] = system: Staphylococcus aureus; test: Antimicrobial activity against vancomycin-resistant Staphylococcus aureus isolate MI assessed as bacterial count at 32 times MIC after 24 hrs by colony counting method in presence of 50% human serum; outline: as §5
[19] = system: Staphylococcus aureus; test: Antimicrobial activity against vancomycin-resistant Staphylococcus aureus isolate MI assessed as bacterial count at 16 times MIC after 24 hrs by colony counting method; outline: as §3
[20] = system: Staphylococcus aureus; test: Ratio of MIC for vancomycin-intermediate Staphylococcus aureus in presence of 50% human serum to MIC for vancomycin-intermediate Staphylococcus aureus
[21] = system: Staphylococcus aureus; test: Antimicrobial activity against vancomycin-resistant Staphylococcus aureus isolate PA after 24 hrs by microdilution method; outline: as §4
[22] = system: Staphylococcus aureus; test: Antimicrobial activity against vancomycin-heteroresistant Staphylococcus aureus after 24 hrs by microdilution method; settings: Staphylococcus aureus, 24 h; outline: as §4

Row | SMILES | log10CFU/ml [1] | log10CFU/ml [2] | MBC [3] | MIC [3] | log10CFU/ml [4] | log10CFU/ml [5] | MBC [6] | MIC [6] | log10CFU/ml [7] | MBC [8] | MIC [8] | log10CFU/ml [9] | log10CFU/ml [10] | MBC50 [11] | MBC90 [11] | MBC [11] | MIC50 [11] | MIC90 [11] | MBC [12] | MIC [12] | further results
1 | CN[C@H](CC(C)C)C(=O)N[C@H]1C(=O)N[C@@H](CC(N)=O)C(=O)N[C@H]2C(=O)N[C@H]3C(=O)N[C@H](C(=O)N[C@H](C(=O)NCCCO/N=C(\C(=O)N[C@@H]4C(=O)N5C(C(=O)[O-])=C(C[n+]6ccccc6)CS[C@H]45)c4nc(N)sc4Cl)c4cc(O)cc(O)c4-c4cc3ccc4O)[C@H](O)c3ccc(c(Cl)c3)Oc3cc2cc(c3O[C@@H]2O[C@H](CO)[C@@H](O)[C@H](O)[C@H]2O[C@H]2C[C@](C)(N)[C@H](O)[C@H](C)O2)Oc2ccc(cc2Cl)[C@H]1O | 4.33 | 3.05 | 0.125 µg/mL | 0.125 µg/mL | 5.05 | 4.06 | 0.06 µg/mL (≈ 0.0303 µM) | 0.03 µg/mL (≈ 0.0151 µM) | 4.65 | 0.06 µg/mL (≈ 0.0303 µM) | 0.06 µg/mL (≈ 0.0303 µM) | 2.95 | 4.94 | 0.25 µg/mL | 0.5 µg/mL | 0.03 µg/mL | 0.25 µg/mL | 0.5 µg/mL | 0.25 µg/mL | 0.25 µg/mL | Ratio [13]: 4; MBC [14]: 8 µg/mL; MIC [14]: 2 µg/mL; MBC [15]: 0.03 µg/mL; MIC50 [15]: 0.25 µg/mL; MIC90 [15]: 0.5 µg/mL; log10CFU/ml [16]: 3.6; MBC [17]: 0.25 µg/mL; MIC [17]: 0.25 µg/mL; log10CFU/ml [18]: 4.03; log10CFU/ml [19]: 3.34; Ratio [20]: 2; MBC [21]: 0.125 µg/mL (≈ 0.063 µM); MIC [21]: 0.03 µg/mL (≈ 0.0151 µM); MBC [22]: 0.015 µg/mL (≈ 0.00756 µM); MIC50 [22]: 0.06 µg/mL (≈ 0.0303 µM); MIC90 [22]: 0.125 µg/mL (≈ 0.063 µM)
2 | CCCCCCCCCC(=O)N[C@@H](Cc1c[nH]c2ccccc12)C(=O)N[C@H](CC(N)=O)C(=O)N[C@@H](CC(=O)O)C(=O)N[C@@H]1C(=O)NCC(=O)N[C@@H](CCCN)C(=O)N[C@@H](CC(=O)O)C(=O)N[C@H](C)C(=O)N[C@@H](CC(=O)O)C(=O)NCC(=O)N[C@H](CO)C(=O)N[C@@H]([C@H](C)CC(=O)O)C(=O)N[C@@H](CC(=O)c2ccccc2N)C(=O)O[C@@H]1C | 4.82 | 4.01 | 0.5 µg/mL | 0.25 µg/mL | 5.1 | 3.33 | 0.125 µg/mL (≈ 0.0771 µM) | 0.125 µg/mL (≈ 0.0771 µM) | 5.11 | 1 µg/mL (≈ 0.617 µM) | 1 µg/mL (≈ 0.617 µM) | 4.59 | 5.12 | 4 µg/mL | 8 µg/mL | 1 µg/mL | 1 µg/mL | 4 µg/mL | 2 µg/mL | 2 µg/mL | Ratio [13]: 2; MBC [14]: 1 µg/mL; MIC [14]: 0.5 µg/mL; MBC [15]: 1 µg/mL; MIC50 [15]: 1 µg/mL; MIC90 [15]: 4 µg/mL; log10CFU/ml [16]: 4.13; MBC [17]: 2 µg/mL; MIC [17]: 2 µg/mL; log10CFU/ml [18]: 5.11; log10CFU/ml [19]: 4.96; Ratio [20]: 2; MBC [21]: 0.25 µg/mL (≈ 0.154 µM); MIC [21]: 0.25 µg/mL (≈ 0.154 µM); MBC [22]: 0.25 µg/mL (≈ 0.154 µM); MIC50 [22]: 1 µg/mL (≈ 0.617 µM); MIC90 [22]: 1 µg/mL (≈ 0.617 µM)
